Holding throughout (assay type): functional
One assay deals with Fusarium verticillioides. The assay is described as follows: Antimicrobial activity against Fusarium moniliforme after 48 to 72 hrs by agar dilution method. The procedure, abridged: (§1)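 Filamentous fungi and yeasts tested by conventional agar dilution on ISP2 medium to give MIC; plates incubated at 28 °C and read after 48-72 h; each test repeated four times.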
The subject of another assay is Fusarium oxysporum. In words: Antimicrobial activity against Fusarium oxysporum f.sp. lini (Foln 3-5) after 48 to 72 hrs by agar dilution method. The procedure, abridged: as §1
Another assay concerns Klebsiella pneumoniae. In words: Antimicrobial activity against Klebsiella pneumoniae CIP 82.91 after 24 to 48 hrs by agar dilution method. The procedure, abridged:
(§2)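 MIC determined by conventional agar dilution on ISP2 medium; bacterial plates incubated at 37 °C and read for growth inhibition after 24-48 h; each test repeated four times.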

A further assay has as its system Bacillus subtilis. The assay is described as follows: Antimicrobial activity against Bacillus subtilis ATCC 6633 after 24 to 48 hrs by agar dilution method. The essentials: as §2
The next assay deals with Pseudomonas aeruginosa. In words: Antimicrobial activity against Pseudomonas aeruginosa CIP A22 after 24 to 48 hrs by agar dilution method. The procedure, abridged: as §2
Assay [1] relates to Agrobacterium tumefaciens. In words: Antimicrobial activity against Agrobacterium tumefaciens no. 2410 LB after 24 to 48 hrs by agar dilution method. The procedure, abridged: as §2
A further assay concerns Micrococcus luteus. In words: Antimicrobial activity against Micrococcus luteus ATCC 9314 after 24 to 48 hrs by agar dilution method. The procedure, abridged:
as §2

For a further assay, the system named is Penicillium expansum. In words: Antimicrobial activity against Penicillium expansum after 48 to 72 hrs by agar dilution method. The essentials: as §1
The subject of a further assay is Escherichia coli. The assay is described as follows: Antimicrobial activity against Escherichia coli ATCC 10536 after 24 to 48 hrs by agar dilution method. The essentials:
as §2

A further assay deals with Fusarium equiseti. The assay is described as follows: Antimicrobial activity against Fusarium equiseti after 48 to 72 hrs by agar dilution method. The essentials:
as §1

The next assay has as its system Fusarium graminearum. The assay is described as follows: Antimicrobial activity against Fusarium graminearum after 48 to 72 hrs by agar dilution method. The procedure, abridged: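 Agar dilution MIC on ISP2 medium; fungal plates incubated 48-72 h at 28 °C; each test repeated four times.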
In a further assay the test system is Aspergillus carbonarius. In words: Antimicrobial activity against Aspergillus carbonarius M333 after 48 to 72 hrs by agar dilution method. The procedure, abridged: as §1
In the next assay the test system is Listeria monocytogenes. In words: Antimicrobial activity against Listeria monocytogenes CIP 82110 after 24 to 48 hrs by agar dilution method. The essentials:
as §2

The subject of another assay is Umbelopsis ramanniana. The assay is described as follows: Antimicrobial activity against Mucor ramannianus NRRL 1829 after 48 to 72 hrs by agar dilution method. The procedure, abridged: as §1
Another assay deals with Staphylococcus aureus. In words: Antimicrobial activity against Staphylococcus aureus CIP 7625 after 24 to 48 hrs by agar dilution method. The essentials:
as §2

The subject of the next assay is Candida albicans. The assay is described as follows: Antimicrobial activity against Candida albicans IPA 200 after 48 to 72 hrs by agar dilution method. The essentials:
as §1

The next assay relates to Heyndrickxia coagulans. The assay is described as follows: Antimicrobial activity against Bacillus coagulans CIP 6625 after 24 to 48 hrs by agar dilution method. The procedure, abridged:
as §2

The test system of a further assay is Salmonella enterica. The assay is described as follows: Antimicrobial activity against Salmonella enterica CIP 81.3 after 24 to 48 hrs by agar dilution method. The procedure, abridged: as §2
The next assay relates to Fusarium culmorum. In words: Antimicrobial activity against Fusarium culmorum after 48 to 72 hrs by agar dilution method. The procedure, abridged:
as §1

A further assay concerns Saccharomyces cerevisiae. The assay is described as follows: Antimicrobial activity against Saccharomyces cerevisiae ATCC 4226 after 48 to 72 hrs by agar dilution method. The procedure, abridged:
as §1

Values after ≈ are worked out from the molar mass of the structure shown. Where only a bound is given, the exact number is not on record here.

`CCC(=O)Nc1c2sscc-2n(C)c1=O` [AUREOTHRICIN]: the MIC is 75 µg/mL (≈ 310 µM) against Fusarium verticillioides; 40 µg/mL (≈ 165 µM) against Fusarium oxysporum; > 100 µg/mL with Klebsiella pneumoniae; 20 µg/mL (≈ 82.5 µM) with Bacillus subtilis; > 100 µg/mL against Pseudomonas aeruginosa; > 100 µg/mL in [1]. Moreover, the minimum inhibitory concentration (MIC) was 20 µg/mL (≈ 82.5 µM) in the assay on Micrococcus luteus; 20 µg/mL (≈ 82.5 µM) against Penicillium expansum; 75 µg/mL (≈ 310 µM) against Escherichia coli; 20 µg/mL (≈ 82.5 µM) in the assay on Fusarium equiseti; 75 µg/mL (≈ 310 µM) against Fusarium graminearum; 40 µg/mL (≈ 165 µM) in the assay on Aspergillus carbonarius. In addition, the MIC against Listeria monocytogenes was > 100 µg/mL; against Umbelopsis ramanniana, 20 µg/mL (≈ 82.5 µM); against Staphylococcus aureus, 100 µg/mL (≈ 413 µM); in the assay on Candida albicans, 75 µg/mL (≈ 310 µM); with Heyndrickxia coagulans, 20 µg/mL (≈ 82.5 µM); against Salmonella enterica, > 100 µg/mL. Moreover, the minimum inhibitory concentration (MIC) in the assay with Fusarium culmorum worked out at 20 µg/mL (≈ 82.5 µM); against Saccharomyces cerevisiae it was 40 µg/mL (≈ 165 µM).
Take `Cn1c2cssc-2c(NC=O)c1=O` [FORMYLPYRROTHINE]: the MIC is 75 µg/mL (≈ 350 µM) in the assay on Fusarium verticillioides; 30 µg/mL (≈ 140 µM) with Fusarium oxysporum; > 100 µg/mL in the assay with Klebsiella pneumoniae; 2 µg/mL (≈ 9.33 µM) with Bacillus subtilis; > 100 µg/mL with Pseudomonas aeruginosa; > 100 µg/mL in assay [1]. Besides, the MIC with Micrococcus luteus is 3 µg/mL (≈ 14 µM); against Penicillium expansum, 3 µg/mL (≈ 14 µM); in the assay on Escherichia coli it was 40 µg/mL (≈ 187 µM); against Fusarium equiseti, 10 µg/mL (≈ 46.7 µM); in the assay with Fusarium graminearum, 40 µg/mL (≈ 187 µM); in the assay on Aspergillus carbonarius, 50 µg/mL (≈ 233 µM). The minimal inhibitory concentration (MIC) against Listeria monocytogenes is 20 µg/mL (≈ 93.3 µM); in the assay on Umbelopsis ramanniana, 10 µg/mL (≈ 46.7 µM); against Staphylococcus aureus, 2 µg/mL (≈ 9.33 µM); with Candida albicans, 75 µg/mL (≈ 350 µM); against Heyndrickxia coagulans, 2 µg/mL (≈ 9.33 µM); against Salmonella enterica, > 100 µg/mL. The MIC against Fusarium culmorum was determined as 10 µg/mL (≈ 46.7 µM); in the assay on Saccharomyces cerevisiae it was 75 µg/mL (≈ 350 µM).
For `CCCCC(=O)Nc1c2sscc-2n(C)c1=O` [VALERYLPYRROTHINE], the minimal inhibitory concentration (MIC) in the assay on Fusarium verticillioides is 75 µg/mL (≈ 277 µM); against Fusarium oxysporum it was 50 µg/mL (≈ 185 µM); against Klebsiella pneumoniae, > 100 µg/mL; against Bacillus subtilis, 20 µg/mL (≈ 74 µM); in the assay on Pseudomonas aeruginosa, > 100 µg/mL; in [1], > 100 µg/mL. Further, the MIC in the assay with Micrococcus luteus was 40 µg/mL (≈ 148 µM); against Penicillium expansum it was 20 µg/mL (≈ 74 µM); against Escherichia coli it was > 100 µg/mL; against Fusarium equiseti it was 20 µg/mL (≈ 74 µM); in the assay on Fusarium graminearum, 75 µg/mL (≈ 277 µM); in the assay on Aspergillus carbonarius, 20 µg/mL (≈ 74 µM). Moreover, the MIC in the assay on Listeria monocytogenes is > 100 µg/mL; in the assay with Umbelopsis ramanniana, 10 µg/mL (≈ 37 µM); against Staphylococcus aureus it was 75 µg/mL (≈ 277 µM); against Candida albicans, 20 µg/mL (≈ 74 µM); in the assay with Heyndrickxia coagulans, 20 µg/mL (≈ 74 µM); against Salmonella enterica, > 100 µg/mL. Moreover, the MIC is 20 µg/mL (≈ 74 µM) with Fusarium culmorum and 10 µg/mL (≈ 37 µM) against Saccharomyces cerevisiae.

The record behind these values is ChEMBL document CHEMBL1165988, “Dithiolopyrrolone antibiotic formation induced by adding valeric acid to the culture broth of Saccharothrix algeriensis” (2010).
